ChEMBL document CHEMBL3872225, “Synthesis, binding assays, cytotoxic activity and docking studies of benzimidazole and benzothiophene derivatives with selective affinity for the CB2 cannabinoid receptor” (Eur J Med Chem, 2016)

Target: Cannabinoid receptor 1 (Homo sapiens, UniProt P21554)
Assay: Displacement of [3H]CP-55940 from human recombinant CB1 receptor expressed in HEK293 cell membranes incubated for 1.5 hrs
Conditions: not given
Procedure, shortened: (§1)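 Membranes from HEK-293 cells overexpressing human CB1 or CB2 incubated with increasing compound concentrations and 0.5 nM [3H]CP-55,940 at 30 °C for 1.5 h. […] Selectivity index is Ki CB1/Ki CB2.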

Sequence of Cannabinoid receptor 1 (P21554 whole entry): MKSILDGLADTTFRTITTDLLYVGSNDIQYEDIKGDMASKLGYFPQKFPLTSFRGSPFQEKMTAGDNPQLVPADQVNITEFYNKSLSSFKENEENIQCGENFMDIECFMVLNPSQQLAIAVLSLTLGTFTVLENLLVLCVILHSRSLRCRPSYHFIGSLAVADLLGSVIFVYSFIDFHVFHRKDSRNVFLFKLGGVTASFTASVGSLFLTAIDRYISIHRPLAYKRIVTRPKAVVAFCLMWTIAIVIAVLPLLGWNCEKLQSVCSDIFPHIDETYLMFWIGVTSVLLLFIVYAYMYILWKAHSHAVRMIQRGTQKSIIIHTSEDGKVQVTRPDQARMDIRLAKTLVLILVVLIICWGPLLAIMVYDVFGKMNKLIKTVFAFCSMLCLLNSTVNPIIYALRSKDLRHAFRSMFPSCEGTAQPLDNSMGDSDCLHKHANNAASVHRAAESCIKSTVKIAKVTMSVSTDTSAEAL

SMILES	IC50 [µM]	Ki [µM]
CC(C)(C)c1nc2ccccc2n1C(=O)c1cccc2ccccc12	> 10	> 10
CCCCc1nc2ccccc2n1C(=O)c1ccc(OC)cc1	> 10	> 10
CC(C)Cc1nc2ccccc2n1C(=O)c1cccc2ccccc12	> 10	> 10
COc1ccc(-c2sc3ccccc3c2C(=O)c2cccc3ccccc23)cc1	8.4	5.1
CCCCc1nc2ccccc2n1C(=O)c1cccc2ccccc12	9.7	5.9
CCCc1sc2ccccc2c1C(=O)c1ccc(OC)cc1	> 10	> 10

Target: Cannabinoid receptor 1 (CB1) (Homo sapiens, UniProt P21554)
Sequence (P21554 whole entry): as above
Assay: Displacement of [3H]CP-55940 from human recombinant CB1 receptor expressed in HEK293 cell membranes at 1 uM incubated for 1.5 hrs relative to control
Conditions: probe [3H]CP-55940
Procedure, shortened: (§2)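 Single-point screen on HEK-293 membranes overexpressing human CB1 or CB2. […] Compounds displacing more than 50% at 1 μM went on to full curves.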

SMILES	inhibition at 1.5 h, 1 µM [%]
CC(C)(C)c1nc2ccccc2n1C(=O)c1cccc2ccccc12	> 50
CCCCc1nc2ccccc2n1C(=O)c1ccc(OC)cc1	> 50
CC(C)Cc1nc2ccccc2n1C(=O)c1cccc2ccccc12	> 50
COc1ccc(-c2sc3ccccc3c2C(=O)c2cccc3ccccc23)cc1	> 50
CCCCc1nc2ccccc2n1C(=O)c1cccc2ccccc12	> 50
CCCc1sc2ccccc2c1C(=O)c1ccc(OC)cc1	> 50

Target: T1, Cannabinoid receptor 2 (Homo sapiens, UniProt P34972)
T1 sequence (P34972 whole entry): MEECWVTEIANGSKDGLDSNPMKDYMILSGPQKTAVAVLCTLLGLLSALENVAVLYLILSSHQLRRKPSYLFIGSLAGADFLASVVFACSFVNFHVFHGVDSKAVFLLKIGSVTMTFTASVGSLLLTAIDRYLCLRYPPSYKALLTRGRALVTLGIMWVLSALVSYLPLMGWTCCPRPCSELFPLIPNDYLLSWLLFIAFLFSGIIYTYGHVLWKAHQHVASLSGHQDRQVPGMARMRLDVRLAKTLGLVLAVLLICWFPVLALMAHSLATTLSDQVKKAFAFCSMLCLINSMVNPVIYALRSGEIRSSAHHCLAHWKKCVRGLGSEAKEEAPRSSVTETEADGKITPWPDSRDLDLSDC
Assay: Displacement of [3H]CP-55940 from human recombinant CB2 receptor expressed in HEK293 cell membranes at 1 uM incubated for 1.5 hrs relative to control
Conditions: not given
Procedure, shortened: as §2

SMILES	inhibition [%]
CC(C)(C)c1nc2ccccc2n1C(=O)c1cccc2ccccc12	> 50
CCCCc1nc2ccccc2n1C(=O)c1ccc(OC)cc1	> 50
CC(C)Cc1nc2ccccc2n1C(=O)c1cccc2ccccc12	> 50
COc1ccc(-c2sc3ccccc3c2C(=O)c2cccc3ccccc23)cc1	> 50
CCCCc1nc2ccccc2n1C(=O)c1cccc2ccccc12	> 50
CCCc1sc2ccccc2c1C(=O)c1ccc(OC)cc1	> 50

Target: T1, Cannabinoid receptor 2
Assay: Displacement of [3H]CP-55940 from human recombinant CB2 receptor expressed in HEK293 cell membranes incubated for 1.5 hrs
Conditions: not given
Procedure, shortened: as §1

SMILES	IC50 [µM]	Ki [µM]
CC(C)(C)c1nc2ccccc2n1C(=O)c1cccc2ccccc12	0.3	0.08
CCCCc1nc2ccccc2n1C(=O)c1ccc(OC)cc1	6.3	1.6
CC(C)Cc1nc2ccccc2n1C(=O)c1cccc2ccccc12	0.5	0.1
COc1ccc(-c2sc3ccccc3c2C(=O)c2cccc3ccccc23)cc1	1.4	0.3
CCCCc1nc2ccccc2n1C(=O)c1cccc2ccccc12	1.7	0.4
CCCc1sc2ccccc2c1C(=O)c1ccc(OC)cc1	1.2	0.3

Species: Homo sapiens
Assay: Selectivity index, ratio of Ki for displacement of [3H]CP-55940 from human recombinant CB1 receptor to Ki for displacement of [3H]CP-55940 from human recombinant CB2 receptor
Conditions: not given
Procedure, shortened: as §1

SMILES	Ratio Ki
CC(C)(C)c1nc2ccccc2n1C(=O)c1cccc2ccccc12	> 125
CCCCc1nc2ccccc2n1C(=O)c1ccc(OC)cc1	> 6.25
CC(C)Cc1nc2ccccc2n1C(=O)c1cccc2ccccc12	> 100
COc1ccc(-c2sc3ccccc3c2C(=O)c2cccc3ccccc23)cc1	17
CCCCc1nc2ccccc2n1C(=O)c1cccc2ccccc12	14.7
CCCc1sc2ccccc2c1C(=O)c1ccc(OC)cc1	> 33

Tested on: not listed separately
Assay: Cytotoxicity against human HeLa cells assessed as reduction in cell viability measured after 72 hrs by MTT assay
Type: functional, cell-based
Conditions: not given
Procedure, shortened: (§3)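 Cells kept in RPMI 1640 with 5% FBS, penicillin/streptomycin, 37 °C, 5% CO2. Seeded at 10,000 cells/well, then exposed to compounds at 0.001–10 μM in 5% FBS-RPMI for 72 h at 37 °C. MTT added for 4 h, formazan dissolved overnight in 10% SDS/0.1 mM HCl, absorbance read at 570 nm. […] Etoposide as positive control.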

SMILES	IC50 [µM]
CC(C)(C)c1nc2ccccc2n1C(=O)c1cccc2ccccc12	> 10
CCCCc1nc2ccccc2n1C(=O)c1ccc(OC)cc1	> 10
CC(C)Cc1nc2ccccc2n1C(=O)c1cccc2ccccc12	> 10
COc1ccc(-c2sc3ccccc3c2C(=O)c2cccc3ccccc23)cc1	> 10
CCCCc1nc2ccccc2n1C(=O)c1cccc2ccccc12	> 10
CCCc1sc2ccccc2c1C(=O)c1ccc(OC)cc1	> 10

Tested on: not listed separately
Assay: Cytotoxicity against resistant human HCT116 cells assessed as reduction in cell viability measured after 72 hrs by MTT assay
Type: functional, cell-based
Conditions: HCT-116, 72 h
Procedure, shortened: as §3

SMILES	IC50 [µM]
CC(C)(C)c1nc2ccccc2n1C(=O)c1cccc2ccccc12	> 10
CCCCc1nc2ccccc2n1C(=O)c1ccc(OC)cc1	> 10
CC(C)Cc1nc2ccccc2n1C(=O)c1cccc2ccccc12	2.17
COc1ccc(-c2sc3ccccc3c2C(=O)c2cccc3ccccc23)cc1	> 10
CCCCc1nc2ccccc2n1C(=O)c1cccc2ccccc12	0.56
CCCc1sc2ccccc2c1C(=O)c1ccc(OC)cc1	> 10

Tested on: not listed separately
Assay: Cytotoxicity against African green monkey Vero cells assessed as reduction in cell viability measured after 72 hrs by MTT assay
Type: toxicity, cell-based
Conditions: Chlorocebus sabaeus (African green monkey)
Procedure, shortened: as §3

SMILES	IC50 at 72 h [µM]
CC(C)(C)c1nc2ccccc2n1C(=O)c1cccc2ccccc12	> 10
CCCCc1nc2ccccc2n1C(=O)c1ccc(OC)cc1	0.17
CC(C)Cc1nc2ccccc2n1C(=O)c1cccc2ccccc12	> 10
COc1ccc(-c2sc3ccccc3c2C(=O)c2cccc3ccccc23)cc1	> 10
CCCCc1nc2ccccc2n1C(=O)c1cccc2ccccc12	4.1
CCCc1sc2ccccc2c1C(=O)c1ccc(OC)cc1	> 10

Tested on: not listed separately
Assay: Cytotoxicity against human HL60 cells assessed as reduction in cell viability measured after 72 hrs by MTT assay
Type: functional, cell-based
Conditions: HL-60, 72 h
Procedure, shortened: as §3

SMILES	IC50 [µM]
CC(C)(C)c1nc2ccccc2n1C(=O)c1cccc2ccccc12	0.13
CCCCc1nc2ccccc2n1C(=O)c1ccc(OC)cc1	0.061
CC(C)Cc1nc2ccccc2n1C(=O)c1cccc2ccccc12	0.094
COc1ccc(-c2sc3ccccc3c2C(=O)c2cccc3ccccc23)cc1	0.071
CCCCc1nc2ccccc2n1C(=O)c1cccc2ccccc12	0.105
CCCc1sc2ccccc2c1C(=O)c1ccc(OC)cc1	0.08

Tested on: not listed separately
Assay: Cytotoxicity against human H1975-1 cells assessed as reduction in cell viability measured after 72 hrs by MTT assay
Type: functional, cell-based
Conditions: not given
Procedure, shortened: as §3

SMILES	IC50 [µM]
CC(C)(C)c1nc2ccccc2n1C(=O)c1cccc2ccccc12	> 10
CCCCc1nc2ccccc2n1C(=O)c1ccc(OC)cc1	> 10
CC(C)Cc1nc2ccccc2n1C(=O)c1cccc2ccccc12	> 10
COc1ccc(-c2sc3ccccc3c2C(=O)c2cccc3ccccc23)cc1	> 10
CCCCc1nc2ccccc2n1C(=O)c1cccc2ccccc12	> 10
CCCc1sc2ccccc2c1C(=O)c1ccc(OC)cc1	> 10
